How the values were obtained:
Hippocampal neurone = assay: Induction of neurite outgrowth in Sprague-Dawley rat primary hippocampal neurons assessed as increase in length of axonal neurite incubated for 3 days by DAPI staining based immunofluorescence microscopic analysis; format: functional; conditions: time 3.0 day
Summary of the method: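 Primary hippocampal neurons from embryonic Sprague-Dawley rats, plated on poly-D-lysine and kept in B27-neurobasal medium. Treated with DMSO or compound from DIV3 for three days, fixed at DIV6 in 4% paraformaldehyde. Axons stained with anti-tau, dendrites with anti-MAP2, nuclei with DAPI; fluorescence microscopy. At least 20 neurons traced for number and length of primary, secondary and tertiary neurites.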

Histone deacetylase 7 = target: T1, Histone deacetylase 7 (Homo sapiens, UniProt Q8WUI4); assay: Inhibition of recombinant human N-terminal GST-tagged HDAC7 (518 to end residues) expressed in baculovirus infected Sf9 cells using fluorogenic HDAC 2A substrate preincubated for 5 mins followed by substrate addition and measured after 30 mins by fluorescence assay
T1 sequence (Q8WUI4 whole entry): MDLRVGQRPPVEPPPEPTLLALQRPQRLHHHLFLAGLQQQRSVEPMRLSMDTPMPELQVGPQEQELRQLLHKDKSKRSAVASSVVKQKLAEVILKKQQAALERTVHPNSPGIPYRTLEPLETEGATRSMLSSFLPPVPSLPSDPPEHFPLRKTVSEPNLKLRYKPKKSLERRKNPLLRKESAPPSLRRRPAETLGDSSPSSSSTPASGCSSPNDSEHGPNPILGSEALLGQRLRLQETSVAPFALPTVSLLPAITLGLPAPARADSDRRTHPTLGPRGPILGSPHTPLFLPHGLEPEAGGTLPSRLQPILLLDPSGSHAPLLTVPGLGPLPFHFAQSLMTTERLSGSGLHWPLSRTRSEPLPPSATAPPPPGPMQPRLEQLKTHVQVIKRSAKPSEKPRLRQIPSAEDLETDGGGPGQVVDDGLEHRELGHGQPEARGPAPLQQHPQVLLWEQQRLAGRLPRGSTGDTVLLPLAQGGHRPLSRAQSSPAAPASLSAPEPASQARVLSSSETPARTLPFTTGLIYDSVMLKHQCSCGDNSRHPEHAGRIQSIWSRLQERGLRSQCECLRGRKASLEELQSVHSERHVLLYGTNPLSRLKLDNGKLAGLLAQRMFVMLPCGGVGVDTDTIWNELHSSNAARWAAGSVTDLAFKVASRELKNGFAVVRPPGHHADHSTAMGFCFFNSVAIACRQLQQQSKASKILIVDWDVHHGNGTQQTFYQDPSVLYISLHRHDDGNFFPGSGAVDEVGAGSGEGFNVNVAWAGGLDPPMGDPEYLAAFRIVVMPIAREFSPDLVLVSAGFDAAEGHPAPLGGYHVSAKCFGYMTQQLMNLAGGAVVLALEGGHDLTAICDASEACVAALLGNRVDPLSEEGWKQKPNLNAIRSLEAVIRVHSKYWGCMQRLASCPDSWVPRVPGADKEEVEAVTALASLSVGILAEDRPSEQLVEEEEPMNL

MDR1 = assay: Efflux ratio of apparent permeability across basolateral to apical side over apical to basolateral side in MDCK-MDR1 cells at 5 uM measured after 2 hrs by LC-MS/MS analysis; format: ADME, cell-based, Canis lupus familiaris; conditions: dog
Summary of the method: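 MDR1-MDCK monolayers grown to confluence on collagen-coated microporous membranes. Test article dosed at 5 µM apical (A-to-B) or basolateral (B-to-A) in HBSS with 10 mM HEPES, 15 mM glucose, pH 7.4; receiver buffer has 1% BSA. 37 °C, 5% CO2; donor and receiver sampled at 120 min, quantified by LC-MS/MS (ESI). Duplicate determinations; lucifer yellow flux checks monolayer integrity. Efflux ratio = Papp(B-A)/Papp(A-B).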

Question: Which Activity (Hippocampal neurone) does the source give for `O=C(NO)c1ccc(Nc2c3ccccc3nc3ccc(Br)cc23)cc1` here?
Answer: Dose-dependent effect

Question: And the IC50 (Histone deacetylase 7)?
Answer: 9.13 µM

Question: What about the efflux ratio at 2 h, 5 µM (MDR1) of the same compound?
Answer: 7.42

From ChEMBL document CHEMBL4680220, “Synthesis and biological evaluation of acridine-based histone deacetylase inhibitors as multitarget agents against Alzheimer's disease” (Eur J Med Chem, 2020)
